Assay results gathered from unrelated publications.
Protocols differ between the studies behind these lines.
Cell line: PC-3
Read-out: cell growth or viability

SMILES | test | conditions | quantity | value
O=C(Nc1cccc(Oc2ccccc2)c1)C1CCCN(C(=O)c2cccc(-c3ccco3)c2)C1 (centres unmarked) | WST-1 | 100 µM | inhibition | 0%
COc1ccc(C(=O)/C=C/c2ccc(Cl)c(Cl)c2)cc1S(N)(=O)=O | SRB | 48 h | GI50 | 1.9 µM
O=C(Nc1cccc(Oc2ccccn2)c1)C1CCCN(C(=O)c2cc(C(F)(F)F)cc(C(F)(F)F)c2)C1 (centres unmarked) | WST-1 | 100 µM | inhibition | 0%
NC1(C(=O)N[C@@H](CCO)c2ccc(Cl)cc2)CCN(c2ncnc3[nH]ccc23)CC1 |  | 72 h | GI50 | > 8 µM
O=C(CN1C(=O)/C(=C/c2ccco2)SC1=S)Nc1ccccc1 | MTT | 10 µM | inhibition | 23.1%
COc1cc2ncnc(Nc3ccc(F)c(Cl)c3)c2cc1NC(=O)N/N=C/CN(C)C | MTT | 72 h | IC50 | 2.78 µM
COc1ccc(C(=O)/C=C/c2cccc(Cl)c2Cl)cc1S(N)(=O)=O | SRB | 48 h | GI50 | 4.5 µM
COc1cc(-c2ccc(-c3ccc(C(=N)N)nc3)s2)cc(OC)c1OC |  |  | GI50 | 3.11 µM
COc1cccc(Oc2ccccc2NC(=O)CNC(=O)c2cccc3ccccc23)c1 | SRB | 48 h | GI50 | 0.282 µM
COc1cc2ncnc(Nc3ccc(F)c(Cl)c3)c2cc1NC(=O)N/N=C/c1cccn1CCN1CCCCC1 | MTT | 72 h | IC50 | 2.24 µM
O=C(CN1C(=O)/C(=C/c2ccc[nH]2)SC1=S)Nc1ccccc1 | MTT | 10 µM | inhibition | 22.7%
CCN(CC)CCn1cccc1/C=N/NC(=O)Nc1cc2c(Nc3ccc(F)c(Cl)c3)ncnc2cc1O[C@H]1CCOC1 | MTT | 72 h | IC50 | 0.15 µM
N#Cc1cccc(NC(=O)C2CCCN(C(=O)c3cc(C(F)(F)F)cc(C(F)(F)F)c3)C2)c1 (centres unmarked) | WST-1 | 100 µM | inhibition | 0%
C#CC[C@]1(O)C[C@@H]2c3cc(OCc4cc(C)cc(C)c4)c(OCc4cc(C)cc(C)c4)cc3CCN2[C@@H](C)C1 | MTT |  | IC50 | 0.523 µM
O=C(CN1C(=O)/C(=C/c2cccs2)SC1=S)Nc1ccccc1 | MTT | 10 µM | inhibition | 5.3%
O=C(Nc1cccc(Oc2nccc(C(F)(F)F)c2Cl)c1)C1CCCN(C(=O)c2cc(C(F)(F)F)cc(C(F)(F)F)c2)C1 (centres unmarked) | WST-1 | 100 µM | inhibition | 0%

SMILES | test | conditions | quantity | value
COc1ccc(C(=O)/C=C/c2cc3c(cc2Br)OCO3)cc1S(N)(=O)=O | SRB | 48 h | GI50 | 6.8 µM
COc1cc2ncnc(Nc3ccc(F)c(Cl)c3)c2cc1NC(=O)N/N=C/c1cccn1CCCN1CCOCC1 | MTT | 72 h | IC50 | 0.05 µM
COc1ccc(C(=O)/C=C/c2ccccc2Br)cc1S(N)(=O)=O | SRB | 48 h | GI50 | 4.3 µM
CCN(CC)CCCn1cccc1/C=N/NC(=O)Nc1cc2c(Nc3ccc(F)c(Cl)c3)ncnc2cc1OC | MTT | 72 h | IC50 | 1.18 µM
O=C(Nc1cccc(CN2CCOCC2)c1)C1CCCN(C(=O)c2cc(C(F)(F)F)cc(C(F)(F)F)c2)C1 (centres unmarked) | WST-1 | 100 µM | inhibition | 0%
O=C(CN1C(=O)/C(=C/c2cccc(Br)c2)SC1=S)Nc1ccccc1 | MTT | 10 µM | inhibition | 27.3%
O=C(N/N=C/c1cccn1CCN1CCCC1)Nc1cc2c(Nc3ccc(F)c(Cl)c3)ncnc2cc1O[C@H]1CCOC1 | MTT | 72 h | IC50 | 1.9 µM
COc1ccc(C(=O)/C=C/c2ccc3ccccc3c2)cc1S(N)(=O)=O | SRB | 10 µM | inhibition | 112%
CC(C)c1ccc(/C=C2\SC(=S)N(CC(=O)Nc3ccccc3)C2=O)cc1 | MTT | 10 µM | inhibition | 29%
COc1ccc(C(=O)/C=C/c2cccc3ccccc23)cc1S(N)(=O)=O | SRB | 48 h | GI50 | 2.3 µM
COc1cccc(/C=C2\SC(=S)N(CC(=O)Nc3ccccc3)C2=O)c1 | MTT | 10 µM | inhibition | 10.6%
Cc1cc(C)cc(COc2cc3c(cc2OCc2cc(C)cc(C)c2)[C@H]2C[C@](O)(Cc4cn(Cc5ccc(-c6ccccc6)cc5)nn4)C[C@H](C)N2CC3)c1 | MTT |  | IC50 | 0.206 µM
CSc1cccc(NC(=O)C2CCCN(C(=O)c3cc(C(F)(F)F)cc(C(F)(F)F)c3)C2)c1 (centres unmarked) | WST-1 | 100 µM | inhibition | 0%
COc1cccc(NC(=O)CN2C(=O)/C(=C/C3CC3)SC2=S)c1 | MTT | 10 µM | inhibition | 18.6%
O=C(Nc1cccc(N2CCCC2=O)c1)C1CCCN(C(=O)c2cc(C(F)(F)F)cc(C(F)(F)F)c2)C1 (centres unmarked) | WST-1 | 100 µM | inhibition | 0%
O=C(CN1C(=O)/C(=C/c2ccc(C(F)(F)F)cc2)SC1=S)Nc1ccccc1 | MTT | 10 µM | inhibition | 32.1%
